Measurements reported in ChEMBL document CHEMBL2396626, “Exploiting drug-resistant enzymes as tools to identify thienopyrimidinone inhibitors of human immunodeficiency virus reverse transcriptase-associated ribonuclease H” (J Med Chem, 2013).
pEC50, pIC50: −log10 of the molar value. Calls of active or inactive are those of the source. The rule behind the calls is not given here.

Experiments:
[1] = molecular target: Human immunodeficiency virus type 1 integrase (Human immunodeficiency virus 1) (UniProt Q7ZJM1); test: Inhibition of HIV-1 integrase using DNA duplex as substrate at 50 uM preincubated for 10 mins prior to substrate addition measured after 1 hr
Sequence of Human immunodeficiency virus type 1 integrase (Human immunodeficiency virus 1) (Q7ZJM1 as listed by the source): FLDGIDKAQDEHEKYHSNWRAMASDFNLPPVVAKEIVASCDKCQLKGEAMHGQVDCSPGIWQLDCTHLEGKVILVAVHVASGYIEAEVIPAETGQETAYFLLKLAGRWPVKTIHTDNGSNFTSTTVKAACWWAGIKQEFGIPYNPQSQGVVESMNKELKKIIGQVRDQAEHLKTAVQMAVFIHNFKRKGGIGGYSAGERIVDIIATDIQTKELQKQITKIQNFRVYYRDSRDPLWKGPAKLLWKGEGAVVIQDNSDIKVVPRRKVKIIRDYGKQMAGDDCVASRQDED

[2] = molecular target: Human immunodeficiency virus type 1 reverse transcriptase (Human immunodeficiency virus 1) (UniProt Q72547); test: Binding affinity to HIV-1 reverse transcriptase p66/p51 assessed as decrease in melting temperature at 10 uM by differential scanning fluorimetric analysis in presence of Mg2+
[3] = Inhibition of RNase H activity of HIV-1 reverse transcriptase p66/p51 T286A mutant using 18 nucleotide 3'-fluorescein-labeled RNA/18 nucleotide 5'-dabsyl-labeled DNA hybrid as substrate after 10 mins by fluorescence spectrometric analysis; design: species or system Human immunodeficiency virus 1
[4] = test system: Human immunodeficiency virus type 1 reverse transcriptase (Human immunodeficiency virus 1), Q72547 [K103N]; test: Inhibition of HIV-1 reverse transcriptase K103N mutant at 50 uM
[5] = test system: Human immunodeficiency virus type 1 reverse transcriptase (Human immunodeficiency virus 1), Q72547 [Y181C]; test: Inhibition of HIV-1 reverse transcriptase Y181C mutant at 50 uM
[6] = molecular target: Human immunodeficiency virus type 1 reverse transcriptase (Human immunodeficiency virus 1, UniProt Q72547); test: Inhibition of RNase H activity of wild type HIV-1 reverse transcriptase using 18 nucleotide 3'-fluorescein-labeled RNA/18 nucleotide 5'-dabsyl-labeled DNA hybrid as substrate after 10 mins by fluorescence spectrometric analysis
[7] = Inhibition of RNase H activity of HIV-1 reverse transcriptase p66/p51 V276A mutant using 18 nucleotide 3'-fluorescein-labeled RNA/18 nucleotide 5'-dabsyl-labeled DNA hybrid as substrate after 10 mins by fluorescence spectrometric analysis; design: species or system Human immunodeficiency virus 1
[8] = test system: Human immunodeficiency virus 1; test: Inhibition of HIV-1 DNA-dependent DNA polymerase using DNA duplex as substrate at 50 uM after 15 mins by PAGE relative to control
[9] = Inhibition of RNase H activity of HIV-1 reverse transcriptase p66/p51 C280A mutant using 18 nucleotide 3'-fluorescein-labeled RNA/18 nucleotide 5'-dabsyl-labeled DNA hybrid as substrate after 10 mins by fluorescence spectrometric analysis; design: species or system Human immunodeficiency virus 1
[10] = Inhibition of RNase H activity of HIV-1 reverse transcriptase p66/p51 R284A mutant using 18 nucleotide 3'-fluorescein-labeled RNA/18 nucleotide 5'-dabsyl-labeled DNA hybrid as substrate after 10 mins by fluorescence spectrometric analysis; design: species or system Human immunodeficiency virus 1
CEM-SS = test: Cytotoxicity against human CEM-SS cells by XTT assay; format: cell-based
Method in brief: (§1)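 Cytopathic-protection format: HIV-1 RF isolate in human T-cell line CEM-SS, with cell viability read by XTT-based assay.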

[11] = Selectivity ratio of CC50 for human CEM-SS cells to EC50 for Human immunodeficiency virus 1 RF isolate; format: ADME, cell-based
[12] = test system: Human immunodeficiency virus 1; test: Antiviral activity against Human immunodeficiency virus 1 RF isolate infected in human CEM-SS cells by XTT assay; format: functional, organism-based; method in brief: as §1
[13] = molecular target: Human immunodeficiency virus type 1 reverse transcriptase (Human immunodeficiency virus 1) (UniProt Q72547); test: Binding affinity to HIV-1 reverse transcriptase p66/p51-RNA/DNA hybrid complex assessed as decrease in melting temperature at 10 uM by differential scanning fluorimetric analysis in presence of Mg2+
[14] = molecular target: Human immunodeficiency virus type 1 reverse transcriptase (Human immunodeficiency virus 1) (UniProt Q72547); test: Inhibition of RNase H activity of HIV-1 reverse transcriptase using 18 nucleotide 3'-fluorescein-labeled RNA/18 nucleotide 5'-dabsyl-labeled DNA hybrid as substrate by Yonetani-Theorell plot analysis in presence of beta-thujaplicinol
Method in brief: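 Yonetani-Theorell: RNase H rates at 250 nM RNA/DNA substrate, fixed enzyme, thienopyrimidinone 0–5 μM against β-thujaplicinol 0, 0.125, 0.25, 0.5, 1 μM; hydrolysis started with substrate, monitored 60 min; V0/Vi plotted and fitted to two-inhibitor equation with interaction term.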

[15] = molecular target: Human immunodeficiency virus type 1 reverse transcriptase (Human immunodeficiency virus 1) (UniProt Q72547); details: 500 uM

| SMILES | pIC50 [6] | pIC50 [7] | pIC50 [9] | pIC50 [10] | further results |
| --- | --- | --- | --- | --- | --- |
| O=c1[nH]c(-c2ccc(O)c(O)c2)nc2sc3c(c12)CCCCCC3 | 6.59 | 6.96 | 6.64 | 6.55 | inhibition [1]: inactive; ΔTm [2]: 0.5 °C; pIC50 [3]: 6.54; inhibition [4]: Active; inhibition [5]: Active; inhibition [8]: > 60% |
| O=c1[nH]c(-c2cccc(O)c2O)nc2sc3c(c12)CCCCC3 | 5.74 | 5.55 | 5.80 | 5.54 | ΔTm [2]: 0.5 °C; pIC50 [3]: 5.44; CC50 (CEM-SS): 9800 nM; Ratio CC50/EC50 [11]: 3.6; pEC50 [12]: 5.57 |
| COc1ccc(-c2nc3sc(C)c(C)c3c(=O)[nH]2)cc1 | 5.04 |  |  |  |  |
| Cc1sc2nc(-c3ccc([N+](=O)[O-])cc3)[nH]c(=O)c2c1C |  |  |  |  | ΔTm [2]: 0.5 °C |
| Cc1sc2nc(-c3cc(O)c(O)c(O)c3)[nH]c(=O)c2c1C | 6.16 |  |  |  |  |
| Cc1sc2nc(-c3ccccn3)[nH]c(=O)c2c1C | 5.38 |  |  |  |  |
| Cc1sc2nc(-c3ccc([N+](=O)[O-])o3)[nH]c(=O)c2c1C | 4.77 |  |  |  |  |
| O=c1[nH]c(-c2cc(O)cc(O)c2)nc2sc3c(c12)CCCCC3 | 5.59 |  |  |  |  |
| Cc1sc2nc(-c3cccc(C(F)(F)F)c3)[nH]c(=O)c2c1C | < 4.30 |  |  |  |  |
| Cc1sc2nc(-c3cccc([N+](=O)[O-])c3)[nH]c(=O)c2c1C | 5.82 | 6.59 | < 4.30 | 6.47 |  |
| Cc1sc2nc(-c3cc(C(F)(F)F)cc(C(F)(F)F)c3)[nH]c(=O)c2c1C | < 4.30 |  |  |  |  |
| O=c1[nH]c(-c2ccc(O)c(O)c2)nc2sc3c(c12)CCCCC3 | 6.54 | 6.43 | 6.59 | 6.26 | ΔTm [13]: 5.9 °C; inhibition [1]: inactive; ΔTm [2]: 0.5 °C; inhibition [14]: Active; pIC50 [3]: 6.44; CC50 (CEM-SS): 6800 nM; Ratio CC50/EC50 [11]: 4.3; pEC50 [12]: 5.80 |
| O=C(O)c1ccc(-c2nc3sc4c(c3c(=O)[nH]2)CCCCC4)cc1 | 5.72 | 6.34 | < 4.30 | 6.02 | pIC50 [3]: 4.49 |
| Cc1sc2nc(-c3ccc(O)cc3)[nH]c(=O)c2c1C | 6.10 | 6.85 | < 4.30 | 6.70 | pIC50 [3]: 5.43 |
| COc1ccc(-c2nc3sc(C)c(C)c3c(=O)[nH]2)cc1OC | 4.90 |  |  |  |  |
| Cc1sc2nc(-c3cccc(O)c3)[nH]c(=O)c2c1C | < 4.30 |  |  |  |  |
| Cc1sc2nc(-c3ccccc3)[nH]c(=O)c2c1C | 4.95 |  |  |  |  |
| COc1cc(-c2nc3sc(C)c(C)c3c(=O)[nH]2)ccc1O | < 4.30 |  |  |  |  |
| CC(C)c1ccc(O)c(=O)c(O)c1 |  |  |  |  | ΔTm [2]: 0.5 °C; ΔTm [15]: 2 °C |
| Cc1sc2nc(-c3cc(O)c(O)cc3O)[nH]c(=O)c2c1C | 5.80 |  |  |  |  |
